Source: article PMC9810080 (Biochemistry, 2022)
Residues, ends and D or L forms follow the SMILES beside them.

Columns and labels:
[1] = target: Ca^2+-bound CaM C-lobe (residues 80–149) (Homo sapiens, UniProt P0DP23); assay: ITC, peptide binding to isolated CaM C-lobe; conditions: for ΔH1: ITC one-site model, isolated CaM C-lobe, 27 °C, pH 7.0, 1 mM CaCl2; for fold decrease in binding affinity to CaM C-lobe caused by mutation: versus CaM2^WT, ITC
Method in brief: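 Wild-type and point-mutant CNGB1 peptides (DMSO-d6 stocks, UV–vis quantified) and the recombinant Ca2+-bound CaM C-lobe fragment were exchanged into 20 mM Tris pH 7.0, 100 mM KCl, 1 mM CaCl2. At 27 °C, 50 μM peptide in the cell was titrated with 0.5 mM C-lobe over 34 injections. Isotherms were fitted to a one-site model.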

[2] = target: Ca^2+-bound CaM (full-length calmodulin) (Homo sapiens, UniProt P0DP23); assay: ITC, peptide binding to full-length Ca2+-bound CaM; conditions: for K2: association constant, site 2; for K2 / ΔH1 / ΔH2: ITC two-site model, 27 °C, pH 7.0, 1 mM CaCl2; for ΔH1: higher-affinity exothermic site; for ΔH2: lower-affinity endothermic site
Method in brief: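 Calorimetry at 27 °C used CNGB1 CaM-binding-domain peptides (DMSO-d6 stocks, quantified by UV–vis) and recombinant Ca2+-bound CaM, both exchanged into 20 mM Tris pH 7.0, 100 mM KCl, 1 mM CaCl2. Peptide at 50 μM in the cell was titrated with 0.5 mM CaM over 34 injections, and the isotherm was fitted to a two-site model. The apoCaM comparison used 20 mM Tris pH 8.0, 100 mM KCl, 2 mM EGTA with a one-site fit.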

Ca^2+-free CaM (apoCaM) = Ca^2+-free CaM (apoCaM) (Homo sapiens, UniProt P0DP23); assay: ITC, peptide binding to Ca2+-free CaM; conditions: ITC one-site model; 27 °C; 20 mM Tris pH 8.0, 100 mM KCl, 2 mM EGTA
Method in brief: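 Recombinant calmodulin (Ca²⁺-free) titrated into a synthetic CNGB1 CaM-binding-domain peptide (residues 1120–1147; dissolved in DMSO-d₆, quantified by UV–vis). Both were exchanged into 20 mM Tris pH 8.0, 100 mM KCl, 2 mM EGTA. Peptide was 50 μM in the cell and CaM was 0.5 mM in the syringe, over 34 injections at 27 °C. The isotherm was fit to a one-site model for ΔH.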

[3] = target: Ca^2+-bound CaM N-lobe (residues 1–80) (Homo sapiens, UniProt P0DP23); assay: ITC, peptide binding to isolated CaM N-lobe; conditions: for ΔH1: ITC, isolated CaM N-lobe, 27 °C, pH 7.0, 1 mM CaCl2
Method in brief: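 The isolated recombinant Ca2+-bound CaM N-lobe and CNGB1 peptides (DMSO-d6 stocks, UV–vis quantified) were buffer-exchanged into 20 mM Tris pH 7.0, 100 mM KCl, 1 mM CaCl2. At 27 °C, 50 μM peptide in the cell was titrated with 0.5 mM N-lobe over 34 injections. The CaM1 isotherm was fitted to a one-site model and the CaM2 isotherm to a two-site model.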

Structure (SMILES) | ΔH1 [1] | fold decrease in binding affinity to CaM C-lobe caused by mutation [1] | K2 [2] | ΔH1 [2] [kcal/mol] | ΔH2 [2] | ΔH1 [3] | also measured
CC(C)C[C@H](NC(=O)[C@H](C)NC(=O)[C@H](C)NC(=O)[C@H](CC(C)C)NC(=O)[C@H](CCC(=O)O)NC(=O)[C@H](CCCCN)NC(=O)[C@H](CC(C)C)NC(=O)[C@H](CCCNC(=N)N)NC(=O)[C@H](C)NC(=O)[C@H](CCCNC(=N)N)NC(=O)[C@H](CC(C)C)NC(=O)[C@H](Cc1c[nH]cn1)NC(=O)[C@H](C)NC(=O)[C@H](CC(C)C)NC(=O)[C@H](CCCCN)NC(=O)CNC(=O)CNC(=O)[C@H](CCCCN)NC(=O)[C@H](C)NC(=O)CNC(=O)[C@H](CCCCN)NC(=O)CNC(=O)CN)C(=O)N[C@@H](CCC(=O)O)C(=O)N[C@@H](C)C(=O)N[C@@H](C)C(=O)N[C@@H](C)C(=O)N[C@@H](CCCCN)C(=O)O [CaM2] (H-GGKGAKGGKLAHLRARLKELAALEAAAK-OH; N-terminus and C-terminus assumed) | -2.0 ± 0.1 kcal/mol |  | 2.9 ± 0.5 × 10^6 M^−1 | -4.5 ± 1.6 | +16 ± 2 kcal/mol |  | binding stoichiometry at saturation (peptide:CaM) ([2]; biphasic ITC isotherm): two CaM2 molecules are bound to one molecule of CaM; ΔH (Ca^2+-free CaM (apoCaM)): +2.1 ± 0.4 kcal/mol
CC[C@H](C)[C@H](NC(=O)[C@H](CC(C)C)NC(=O)[C@H](CCCCN)NC(=O)[C@H](CCC(=O)O)NC(=O)[C@H](CCCCN)NC(=O)[C@@H](NC(=O)[C@H](CCCCN)NC(=O)[C@H](CCC(=O)O)NC(=O)[C@@H](NC(=O)[C@H](CCCNC(=N)N)NC(=O)[C@H](CCC(=O)O)NC(=O)[C@H](CCCCN)NC(=O)[C@H](Cc1ccccc1)NC(=O)[C@H](CC(C)C)NC(=O)[C@H](CCCCN)NC(=O)[C@@H](NC(=O)[C@H](CC(C)C)NC(=O)[C@H](CCC(=O)O)NC(=O)[C@H](CCC(N)=O)NC(=O)[C@H](CC(C)C)NC(=O)[C@H](CCCNC(=N)N)NC(=O)[C@H](CC(=O)O)NC(=O)[C@@H](N)CC(N)=O)C(C)C)[C@@H](C)O)C(C)C)C(=O)N[C@@H](CC(=O)O)C(=O)N1CCC[C@H]1C(=O)O [CaM1] (H-NDRLQELVKLFKERTEKVKEKLIDP-OH; N-terminus and C-terminus assumed) |  |  | 4.2 ± 0.5 × 10^3 M^−1 | -7.5 ± 0.2 | +40 ± 4 kcal/mol | -2.5 ± 0.2 kcal/mol | fold higher affinity for Ca^2+-bound CaM compared to apoCaM ([2]; comparison of NMR spectral changes and ITC): at least 100 fold; fold higher affinity for CaM N-lobe compared to CaM C-lobe ([3]; from ITC with isolated lobes): at least fivefold
CC[C@H](C)[C@H](NC(=O)[C@H](CC(C)C)NC(=O)[C@H](CCCCN)NC(=O)[C@H](CCC(=O)O)NC(=O)[C@H](CCCCN)NC(=O)[C@@H](NC(=O)[C@H](CCCCN)NC(=O)[C@H](CCC(=O)O)NC(=O)[C@@H](NC(=O)[C@H](CCCNC(=N)N)NC(=O)[C@H](CCC(=O)O)NC(=O)[C@H](CCCCN)NC(=O)[C@H](CCC(=O)O)NC(=O)[C@H](CC(C)C)NC(=O)[C@H](CCCCN)NC(=O)[C@@H](NC(=O)[C@H](CC(C)C)NC(=O)[C@H](CCC(=O)O)NC(=O)[C@H](CCC(N)=O)NC(=O)[C@H](CC(C)C)NC(=O)[C@H](CCCNC(=N)N)NC(=O)[C@H](CC(=O)O)NC(=O)[C@@H](N)CC(N)=O)C(C)C)[C@@H](C)O)C(C)C)C(=O)N[C@@H](CC(=O)O)C(=O)N1CCC[C@H]1C(=O)O [CaM1^F575E] (H-NDRLQELVKLEKERTEKVKEKLIDP-OH; N-terminus and C-terminus assumed) |  |  |  |  |  | +0.7 ± 0.5 kcal/mol | 

Continued, in another order:

ΔH1 [1] | fold decrease in binding affinity to CaM C-lobe caused by mutation [1] | K2 [2] | ΔH1 [2] [kcal/mol] | ΔH2 [2] | ΔH1 [3] | Structure (SMILES) | also measured
+3.1 ± 0.5 kcal/mol | more than 500 fold |  |  |  |  | CC(C)C[C@H](NC(=O)[C@H](C)NC(=O)[C@H](C)NC(=O)[C@H](CC(C)C)NC(=O)[C@H](CCC(=O)O)NC(=O)[C@H](CCCCN)NC(=O)[C@H](CC(C)C)NC(=O)[C@H](CCCNC(=N)N)NC(=O)[C@H](C)NC(=O)[C@H](CCCNC(=N)N)NC(=O)[C@H](CCC(=O)O)NC(=O)[C@H](Cc1c[nH]cn1)NC(=O)[C@H](C)NC(=O)[C@H](CC(C)C)NC(=O)[C@H](CCCCN)NC(=O)CNC(=O)CNC(=O)[C@H](CCCCN)NC(=O)[C@H](C)NC(=O)CNC(=O)[C@H](CCCCN)NC(=O)CNC(=O)CN)C(=O)N[C@@H](CCC(=O)O)C(=O)N[C@@H](C)C(=O)N[C@@H](C)C(=O)N[C@@H](C)C(=O)N[C@@H](CCCCN)C(=O)O [CaM2^L1132E] (H-GGKGAKGGKLAHERARLKELAALEAAAK-OH; N-terminus and C-terminus assumed) | 
+2.6 ± 1.8 kcal/mol | more than 500 fold |  |  |  |  | CC(C)C[C@H](NC(=O)[C@H](C)NC(=O)[C@H](C)NC(=O)[C@H](CC(C)C)NC(=O)[C@H](CCC(=O)O)NC(=O)[C@H](CCCCN)NC(=O)[C@H](CCC(=O)O)NC(=O)[C@H](CCCNC(=N)N)NC(=O)[C@H](C)NC(=O)[C@H](CCCNC(=N)N)NC(=O)[C@H](CC(C)C)NC(=O)[C@H](Cc1c[nH]cn1)NC(=O)[C@H](C)NC(=O)[C@H](CC(C)C)NC(=O)[C@H](CCCCN)NC(=O)CNC(=O)CNC(=O)[C@H](CCCCN)NC(=O)[C@H](C)NC(=O)CNC(=O)[C@H](CCCCN)NC(=O)CNC(=O)CN)C(=O)N[C@@H](CCC(=O)O)C(=O)N[C@@H](C)C(=O)N[C@@H](C)C(=O)N[C@@H](C)C(=O)N[C@@H](CCCCN)C(=O)O [CaM2^L1136E] (H-GGKGAKGGKLAHLRAREKELAALEAAAK-OH; N-terminus and C-terminus assumed) | 
